Values after ≈ are worked out from the molar mass of the structure shown.
Tests used:
[1] = (§1) Antiinflammatory activity in LPS-stimulated rat neonatal microglia assessed as inhibition of PMA-induced superoxide anion production preincubated 15 mins prior to PMA challenge; format: functional, cell-based
Procedure, shortened: (§2)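 Neonatal rat microglia, 2 × 10^5 cells/well, primed 17 h with LPS (0.3 ng/mL) in DMEM + 10% FBS + penicillin/streptomycin at 35.9 °C, 5% CO2. Cells washed with warm HBSS, given compound (0.01-10 µM) or DMSO vehicle for 15 min, then PMA (1 µM). Triplicate wells, two independent experiments.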

Microglia [2] = test: as §1; format: functional, cell-based; procedure, shortened: as §2
Plasmodium falciparum = test: Antimalarial activity against chloroquine-resistant Plasmodium falciparum W2 after 48 hrs by fluorimetry; format: functional, organism-based; conditions: W2, 48 h
NCI-H460 = test: Cytotoxicity against human NCI-H460 cells relative to control; format: functional; parameters: concentration or dose not given beside the values
Procedure, shortened: (§3)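 One-dose primary screen on a three-line panel (MCF-7, NCI-H460, SF268). Growth of treated cells given as percent of untreated controls.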

[3] = (§4) Antiinflammatory activity in LPS-stimulated rat neonatal microglia assessed as inhibition of PMA-induced TXB2 production preincubated 15 mins prior to PMA challenge; format: functional, cell-based; procedure, shortened: as §2
Microglia [4] = test: as §4; format: functional, cell-based; procedure, shortened: as §2
MCF7 = test: Cytotoxicity against human MCF7 cells relative to control; format: functional; parameters: concentration or dose not given beside the values; procedure, shortened: as §3
[5] = Cytotoxicity against human NCI60 cells; format: functional
[6] = tested on: Mycobacterium tuberculosis; test: Antimycobacterial activity against Mycobacterium tuberculosis H37Rv at 6.25 ug/mL; format: functional
[7] = (§5) Antiinflammatory activity in LPS-stimulated rat neonatal microglia assessed as drug level causing 50% PMA-induced LDH release preincubated 15 mins prior to PMA challenge by spectrophotometry; format: functional; procedure, shortened: as §2
Microglia [8] = test: as §5; format: functional; procedure, shortened: as §2
SF-268 = test: Cytotoxicity against human SF268 cells relative to control; format: functional; parameters: concentration or dose not given beside the values; procedure, shortened: as §3
Human alphaherpesvirus 1 = test: Antiviral activity against HSV1; format: functional, organism-based
Human alphaherpesvirus 2 = test: Antiviral activity against HSV2; format: functional, organism-based
Human alphaherpesvirus 3 = test: Antiviral activity against VZV; format: functional, organism-based
Human betaherpesvirus 5 = test: Antiviral activity against HCMV; format: functional, organism-based

| SMILES | IC50 [1] | Activity (Microglia [2]) | IC50 (Plasmodium falciparum) | Activity (NCI-H460) | IC50 [3] | Activity (Microglia [4]) | Activity (MCF7) | GI50 [5] | inhibition at 6.25 µg/mL [6] | Activity [7] | Activity (Microglia [8]) | Activity (SF-268) | EC50 (Human alphaherpesvirus 1) | EC50 (Human alphaherpesvirus 2) | EC50 (Human alphaherpesvirus 3) | EC50 (Human betaherpesvirus 5) |
| --- | --- | --- | --- | --- | --- | --- | --- | --- | --- | --- | --- | --- | --- | --- | --- | --- |
| CC(=O)O[C@H]1[C@H](O)[C@@H](Oc2c(C)c3c4c(c2O)[C@@H](C)CC[C@@H]4[C@@H](C)C[C@H]3C=C(C)C)OC[C@H]1O [PSEUDOPTEROSIN V] | > 10 µM | Dose-dependent effect | 1 µg/mL (≈ 2.11 µM) | 0% | > 10 µM | Dose-dependent effect | 0% | 20 µM | 25% | 2.2 µM | Dose-dependent effect | 0% | – | – | – | – |
| Nc1nc2c(ncn2COCCO)c(=O)[nH]1 [ACYCLOVIR] | – | – | – | – | – | – | – | – | – | – | – | – | 0.95 µM | 0.95 µM | – | – |
| CC(=O)O[C@@H]1CO[C@H](Oc2c(C)c3c4c(c2O)[C@@H](C)CC[C@@H]4[C@@H](C)C[C@H]3C=C(C)C)[C@@H](O)[C@@H]1O [PSEUDOPTEROSIN U] | 14.7 µM | Dose-dependent effect | 19 µg/mL (≈ 40 µM) | 0% | > 10 µM | Dose-dependent effect | 0% | 20 µM | 43% | 0.7 µM | Dose-dependent effect | 0% | – | – | – | – |
| CC(=O)O[C@@H]1[C@@H](Oc2c(C)cc3c(c2O)[C@@H](C)CC[C@@H]3[C@@H](C)CCC=C(C)C)OC[C@@H](O)[C@H]1O | > 10 µM | Dose-dependent effect | – | – | > 10 µM | Dose-dependent effect | – | – | 37% | 10 µM | Dose-dependent effect | – | – | – | – | – |
| CC(=O)O[C@@H]1[C@@H](Oc2c(C)c3c4c(c2O)[C@@H](C)CC[C@@H]4[C@@H](C)C[C@H]3C=C(C)C)OC[C@@H](OC(C)=O)[C@H]1O [PSEUDOPTEROSIN X] | 10 µM | Dose-dependent effect | – | – | > 10 µM | Dose-dependent effect | – | – | – | 2.35 µM | Dose-dependent effect | – | – | – | – | – |
| CC(=O)O[C@H]1[C@H](O)[C@@H](Oc2c(C)c3c4c(c2O)[C@@H](C)CC[C@@H]4[C@@H](C)C[C@H]3C=C(C)C)OC[C@H]1OC(C)=O [PSEUDOPTEROSIN W] | > 10 µM | Dose-dependent effect | – | 0% | > 10 µM | Dose-dependent effect | 0% | – | – | 10 µM | Dose-dependent effect | 0% | – | – | – | – |
| CC(=O)O[C@H]1[C@@H](O)[C@H](O)[C@H](Oc2c(C)c3c4c(c2O)[C@@H](C)CC[C@@H]4[C@@H](C)C[C@H]3C=C(C)C)O[C@H]1C [PSEUDOPTEROSIN P] | > 10 µM | Dose-dependent effect | 12 µg/mL (≈ 24.6 µM) | 0% | > 10 µM | Dose-dependent effect | 0% | 1.7 µM | 76% | 0.6 µM | Dose-dependent effect | 0% | 2.9 µM | 2.9 µM | 2.6 µM | 2.9 µM |
| CC(=O)O[C@H]1[C@H](O)[C@H](Oc2c(C)c3c4c(c2O)[C@@H](C)CC[C@@H]4[C@@H](C)C[C@H]3C=C(C)C)O[C@@H](C)[C@H]1O [PSEUDOPTEROSIN Q] | 11.2 µM | Dose-dependent effect | 15 µg/mL (≈ 30.7 µM) | 101% | 4.7 µM | Dose-dependent effect | 103% | – | 37% | 3.4 µM | Dose-dependent effect | 107% | – | – | – | – |
| CC(=O)O[C@@H]1CO[C@H](Oc2c(C)cc3c(c2O)[C@@H](C)CC[C@@H]3[C@@H](C)CCC=C(C)C)[C@@H](O)[C@@H]1O | > 10 µM | Dose-dependent effect | – | – | > 10 µM | Dose-dependent effect | – | – | 25% | 3.6 µM | Dose-dependent effect | – | – | – | – | – |

— ChEMBL document CHEMBL1148918, “New pseudopterosin and seco-pseudopterosin diterpene glycosides from two Colombian isolates of Pseudopterogorgia elisabethae and their diverse biological activities” (J Nat Prod, 2004)
